Laboratory results reported in ChEMBL document CHEMBL1158358, “Synthesis, antimicrobial and cytotoxic activities of some 5-arylidene-4-thioxo-thiazolidine-2-ones” (Eur J Med Chem, 2009).
≈ marks a conversion by molar mass, not a printed value.

Assays:
Assay type in all cases: functional
NCI-H292 [1] = experiment: Cytotoxicity against human NCI-H292 cells at 10 ug/mL after 72 hrs by MTT assay; settings: NCI-H292, 72 h, read-out: GI
Summary of the method: (§1)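 MTT antiproliferative assay. Cells were diluted to 10⁵ cells/mL in 96-well plates and preincubated for 24 h at 37 °C in humid 5% CO₂. Compounds or vincristine (reference) were then added. Formazan was dissolved and OD read at 540 nm, compared with medium-only control cells. Run in triplicate.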

Enterococcus faecalis [2] = experiment: Antimicrobial activity against Enterococcus faecalis UFPEDA 138 at 300 ug/disk after 24 hrs by disk diffusion method; settings: UFPEDA 138, 24 h, read-out: IZ
Summary of the method: (§2)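 Preliminary screen by disk diffusion. Paper disks (6 mm) holding 300 µg of compound were placed on agar plates inoculated with a standardized microbial suspension. DMSO-only disks served as negative controls. A mean inhibition zone below 7 mm was scored as no sensitivity. Values are means, n = 3.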

Enterococcus faecalis [3] = experiment: Antimicrobial activity against multidrug-resistant Enterococcus faecalis H.C. 21752 isolate after 20 hrs by twofold serial dilution technique; settings: H.C. 21752, 20 h
Summary of the method: (§3)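 Twofold serial dilution MIC in agar plates against Gram-positive strains and multidrug-resistant clinical isolates. Inoculum applied was 10⁵ CFU/plate. Plates with culture medium plus DMSO served as negative control. MIC was read after incubation at 35 °C for 20 h.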

[4] = system: Mycolicibacterium smegmatis; experiment: Antimicrobial activity against Mycobacterium smegmatis UFPEDA 71 after 20 hrs by twofold serial dilution technique; settings: UFPEDA 71, 20 h
Summary of the method: (§4)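 MIC was determined by twofold serial dilution. Bacteria were tested in plates at 10⁵ CFU/plate and read after 20 h. C. albicans was tested in tubes at 10³ CFU/tube and read after 48 h. All incubations were at 35 °C. Medium plus DMSO served as the negative control.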

HEp-2 [5] = experiment: Cytotoxicity against human Hep2 cells at 5 ug/mL after 72 hrs by MTT assay; settings: HEp-2, 72 h, read-out: GI; summary of the method: as §1
Bacillus subtilis [6] = experiment: Antimicrobial activity against Bacillus subtilis UFPEDA 16 after 20 hrs by twofold serial dilution technique; settings: UFPEDA 16, 20 h; summary of the method: as §4
NCI-H292 [7] = experiment: Cytotoxicity against human NCI-H292 cells at 1.25 ug/mL after 72 hrs by MTT assay; settings: NCI-H292, 72 h, read-out: GI; summary of the method: as §1
Staphylococcus aureus [8] = experiment: Antimicrobial activity against multidrug-resistant Staphylococcus aureus H.C. 21036 isolate after 20 hrs by twofold serial dilution technique; settings: H.C. 21036, 20 h; summary of the method: as §3
Candida albicans [9] = experiment: Antimicrobial activity against Candida albicans UFPEDA 1007 after 48 hrs by twofold serial dilution technique; settings: UFPEDA 1007, 48 h; summary of the method: as §4
Staphylococcus [10] = experiment: Antimicrobial activity against coagulase-negative Staphylococcus H.A.M. 338 isolate after 20 hrs by twofold serial dilution technique; settings: H.A.M. 338, 20 h; summary of the method: as §4
Staphylococcus aureus [11] = experiment: Antimicrobial activity against multidrug-resistant Staphylococcus aureus H.C. 20981 isolate after 20 hrs by twofold serial dilution technique; settings: H.C. 20981, 20 h; summary of the method: as §3
NCI-H292 [12] = experiment: Cytotoxicity against human NCI-H292 cells at 2.5 ug/mL after 72 hrs by MTT assay; settings: NCI-H292, 72 h, read-out: GI; summary of the method: as §1
Staphylococcus aureus [13] = experiment: Antimicrobial activity against multidrug-resistant Staphylococcus aureus H.C. 20905 isolate after 20 hrs by twofold serial dilution technique; settings: H.C. 20905, 20 h; summary of the method: as §3
Enterococcus faecalis [14] = experiment: Antimicrobial activity against multidrug-resistant Enterococcus faecalis H.C. 24708 isolate after 20 hrs by twofold serial dilution technique; settings: H.C. 24708, 20 h; summary of the method: as §3
NCI-H292 [15] = experiment: Cytotoxicity against human NCI-H292 cells at 5 ug/mL after 72 hrs by MTT assay; settings: NCI-H292, 72 h, read-out: GI; summary of the method: as §1
Staphylococcus aureus [16] = experiment: Antimicrobial activity against multidrug-resistant Staphylococcus aureus H.C. 20794 isolate after 20 hrs by twofold serial dilution technique; settings: H.C. 20794, 20 h; summary of the method: as §3
[17] = system: Mycolicibacterium smegmatis; experiment: Antimicrobial activity against Mycobacterium smegmatis UFPEDA 71 at 300 ug/disk after 24 hrs by disk diffusion method; settings: UFPEDA 71, 24 h, read-out: IZ; summary of the method: as §2
Staphylococcus [18] = experiment: Antimicrobial activity against coagulase-negative Staphylococcus H.A.M. 278 isolate after 20 hrs by twofold serial dilution technique; settings: H.A.M. 278, 20 h; summary of the method: as §4
Escherichia coli = experiment: Antimicrobial activity against Escherichia coli UFPEDA 224 at 300 ug/disk after 24 hrs by disk diffusion method; settings: UFPEDA 224, 24 h, read-out: IZ; summary of the method: as §2
Bacillus subtilis [19] = experiment: Antimicrobial activity against Bacillus subtilis UFPEDA 16 at 300 ug/disk after 24 hrs by disk diffusion method; settings: UFPEDA 16, 24 h, read-out: IZ; summary of the method: as §2
HEp-2 [20] = experiment: Cytotoxicity against human Hep2 cells at 10 ug/mL after 72 hrs by MTT assay; settings: HEp-2, 72 h, read-out: GI; summary of the method: as §1
Enterococcus faecalis [21] = experiment: Antimicrobial activity against multidrug-resistant Enterococcus faecalis H.C. 24962 isolate after 20 hrs by twofold serial dilution technique; settings: H.C. 24962, 20 h; summary of the method: as §3
Staphylococcus aureus [22] = experiment: Antimicrobial activity against Staphylococcus aureus UFPEDA 01 after 20 hrs by twofold serial dilution technique; settings: UFPEDA 01, 20 h; summary of the method: as §3
Staphylococcus aureus [23] = experiment: Antimicrobial activity against multidrug-resistant Staphylococcus aureus H.C. 20489 isolate after 20 hrs by twofold serial dilution technique; settings: H.C. 20489, 20 h; summary of the method: as §3
Candida albicans [24] = experiment: Antimicrobial activity against Candida albicans UFPEDA 1007 at 300 ug/disk after 48 hrs by disk diffusion method; settings: UFPEDA 1007, 48 h, read-out: IZ; summary of the method: as §2
Micrococcus luteus [25] = experiment: Antimicrobial activity against Micrococcus luteus UFPEDA 06 after 20 hrs by twofold serial dilution technique; settings: UFPEDA 06, 20 h; summary of the method: as §4
Enterococcus faecalis [26] = experiment: Antimicrobial activity against Enterococcus faecalis UFPEDA 138 after 20 hrs by twofold serial dilution technique; settings: UFPEDA 138, 20 h; summary of the method: as §4
HEp-2 [27] = experiment: Cytotoxicity against human Hep2 cells at 1.25 ug/mL after 72 hrs by MTT assay; settings: HEp-2, 72 h, read-out: GI; summary of the method: as §1
Pseudomonas aeruginosa = experiment: Antimicrobial activity against Pseudomonas aeruginosa UFPEDA 39 at 300 ug/disk after 24 hrs by disk diffusion method; settings: UFPEDA 39, 24 h, read-out: IZ; summary of the method: as §2
Enterococcus faecalis [28] = experiment: Antimicrobial activity against multidrug-resistant Enterococcus faecalis H.C. 21944 isolate after 20 hrs by twofold serial dilution technique; settings: H.C. 21944, 20 h; summary of the method: as §3
HEp-2 [29] = experiment: Cytotoxicity against human Hep2 cells at 2.5 ug/mL after 72 hrs by MTT assay; settings: HEp-2, 72 h, read-out: GI; summary of the method: as §1
Staphylococcus aureus [30] = experiment: Antimicrobial activity against Staphylococcus aureus UFPEDA 01 at 300 ug/disk after 24 hrs by disk diffusion method; settings: UFPEDA 01, 24 h, read-out: IZ; summary of the method: as §2
Serratia marcescens = experiment: Antimicrobial activity against Serratia marcescens UFPEDA 398 at 300 ug/disk after 24 hrs by disk diffusion method; settings: UFPEDA 398, 24 h, read-out: IZ; summary of the method: as §2
Staphylococcus aureus [31] = experiment: Antimicrobial activity against multidrug-resistant Staphylococcus aureus H.C. 21141 isolate after 20 hrs by twofold serial dilution technique; settings: H.C. 21141, 20 h; summary of the method: as §3
Micrococcus luteus [32] = experiment: Antimicrobial activity against Micrococcus luteus UFPEDA 06 at 300 ug/disk after 24 hrs by disk diffusion method; settings: UFPEDA 06, 24 h, read-out: IZ; summary of the method: as §2

Compound	zone of inhibition at 300 µg/disc (Enterococcus faecalis [2]) [mm]	MIC (Enterococcus faecalis [3]) [µg/mL]	MIC [4] [µg/mL]	MIC (Bacillus subtilis [6]) [µg/mL]	MIC (Staphylococcus aureus [8]) [µg/mL]	MIC (Staphylococcus [10]) [µg/mL]	MIC (Staphylococcus aureus [11]) [µg/mL]	MIC (Staphylococcus aureus [13]) [µg/mL]	MIC (Enterococcus faecalis [14]) [µg/mL]	MIC (Staphylococcus aureus [16]) [µg/mL]	zone of inhibition at 300 µg/disc [17] [mm]	MIC (Staphylococcus [18]) [µg/mL]	zone of inhibition at 300 µg/disc (Escherichia coli) [mm]	zone of inhibition at 300 µg/disc (Bacillus subtilis [19]) [mm]	MIC (Enterococcus faecalis [21]) [µg/mL]	MIC (Staphylococcus aureus [22]) [µg/mL]	MIC (Staphylococcus aureus [23]) [µg/mL]	zone of inhibition at 300 µg/disc (Candida albicans [24]) [mm]	MIC (Micrococcus luteus [25]) [µg/mL]	MIC (Enterococcus faecalis [26]) [µg/mL]	other results
O=C1NC(=S)/C(=C/c2cccc(F)c2)S1	22	16 (≈ 66.9 µM)	32 (≈ 134 µM)	16 (≈ 66.9 µM)	2 (≈ 8.36 µM)	16 (≈ 66.9 µM)	2 (≈ 8.36 µM)	2 (≈ 8.36 µM)	8 (≈ 33.4 µM)	2 (≈ 8.36 µM)	20	16 (≈ 66.9 µM)	< 7	20	8 (≈ 33.4 µM)	4 (≈ 16.7 µM)	2 (≈ 8.36 µM)	16	16 (≈ 66.9 µM)	32 (≈ 134 µM)	inhibition of growth at 10 µg/mL (NCI-H292 [1]): 26.8%; inhibition of growth at 5 µg/mL (HEp-2 [5]): 19.8%; inhibition of growth at 1.25 µg/mL (NCI-H292 [7]): 2.1%; MIC (Candida albicans [9]): 64 µg/mL (≈ 267 µM); inhibition of growth at 2.5 µg/mL (NCI-H292 [12]): 3.43%; inhibition of growth at 5 µg/mL (NCI-H292 [15]): 13.1%; inhibition of growth at 10 µg/mL (HEp-2 [20]): 20.9%; inhibition of growth at 1.25 µg/mL (HEp-2 [27]): 0.84%; zone of inhibition at 300 µg/disc (Pseudomonas aeruginosa): < 7 mm; MIC (Enterococcus faecalis [28]): 8 µg/mL (≈ 33.4 µM); inhibition of growth at 2.5 µg/mL (HEp-2 [29]): 7.03%; zone of inhibition at 300 µg/disc (Staphylococcus aureus [30]): 28 mm; zone of inhibition at 300 µg/disc (Serratia marcescens): < 7 mm; MIC (Staphylococcus aureus [31]): 16 µg/mL (≈ 66.9 µM); zone of inhibition at 300 µg/disc (Micrococcus luteus [32]): 27 mm
O=C1NC(=S)/C(=C/c2ccccc2F)S1	20	32 (≈ 134 µM)	32 (≈ 134 µM)	32 (≈ 134 µM)	2 (≈ 8.36 µM)	16 (≈ 66.9 µM)	4 (≈ 16.7 µM)	8 (≈ 33.4 µM)	32 (≈ 134 µM)	8 (≈ 33.4 µM)	20	32 (≈ 134 µM)	< 7	23	32 (≈ 134 µM)	8 (≈ 33.4 µM)	4 (≈ 16.7 µM)	16	32 (≈ 134 µM)	32 (≈ 134 µM)	inhibition of growth at 10 µg/mL (NCI-H292 [1]): 40.4%; inhibition of growth at 5 µg/mL (HEp-2 [5]): 8.86%; inhibition of growth at 1.25 µg/mL (NCI-H292 [7]): 4.29%; MIC (Candida albicans [9]): 32 µg/mL (≈ 134 µM); inhibition of growth at 2.5 µg/mL (NCI-H292 [12]): 7.78%; inhibition of growth at 5 µg/mL (NCI-H292 [15]): 25.2%; inhibition of growth at 10 µg/mL (HEp-2 [20]): 11.2%; inhibition of growth at 1.25 µg/mL (HEp-2 [27]): -8.34%; zone of inhibition at 300 µg/disc (Pseudomonas aeruginosa): < 7 mm; MIC (Enterococcus faecalis [28]): 32 µg/mL (≈ 134 µM); inhibition of growth at 2.5 µg/mL (HEp-2 [29]): 1.66%; zone of inhibition at 300 µg/disc (Staphylococcus aureus [30]): 24 mm; zone of inhibition at 300 µg/disc (Serratia marcescens): < 7 mm; MIC (Staphylococcus aureus [31]): 8 µg/mL (≈ 33.4 µM); zone of inhibition at 300 µg/disc (Micrococcus luteus [32]): 25 mm
CC1=C(C(=O)O)N2C(=O)[C@@H](NC(=O)[C@H](N)c3ccccc3)[C@H]2SC1 [CEPHALEXIN ANHYDROUS]		64 (≈ 184 µM)	> 128	≤ 1	> 128	128 (≈ 368 µM)	8 (≈ 23 µM)	> 128	64 (≈ 184 µM)	4 (≈ 11.5 µM)		128 (≈ 368 µM)			64 (≈ 184 µM)	≤ 1	2 (≈ 5.76 µM)		≤ 1	64 (≈ 184 µM)	MIC (Enterococcus faecalis [28]): 64 µg/mL (≈ 184 µM); MIC (Staphylococcus aureus [31]): 2 µg/mL (≈ 5.76 µM)
O=C1CSC(=O)N1 [THIAZOLIDINEDIONE]	< 7										< 7		< 7	< 7				< 7			zone of inhibition at 300 µg/disc (Pseudomonas aeruginosa): < 7 mm; zone of inhibition at 300 µg/disc (Staphylococcus aureus [30]): < 7 mm; zone of inhibition at 300 µg/disc (Serratia marcescens): < 7 mm; zone of inhibition at 300 µg/disc (Micrococcus luteus [32]): < 7 mm
